OX1R antag-1: antagonists of human orexin 1 receptor; AID 434989; CHO/OX1R cells, Fluo-8 calcium fluorescence, orexin A; inhibition, % at 5 µM; actives 0.43% (n = 330,000); O43613;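 active means inhibition above its plate's threshold, mean inhibition of all tested compounds on the plate plus 3 SD, cut at about 37% in these data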;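 further: 0% = orexin A challenge wells and 100% = SB-334867-A antagonist wells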
CHO parental Ca: counter-screen for OX1R antagonists: effect in parental CHO cells; AID 463079; inhibition, % at 5.6 µM; actives 0.63% (n = 330,000); parental CHO-K1, ATP-induced calcium, Fluo-8 fluorescence;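 active means inhibition above that plate's mean sample inhibition plus 3 SD, cut at about 26% in these data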;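 further: 0% = ATP-challenged DMSO wells and 100% = DMSO wells without ATP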
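Assay system – parental CHO cells · Reagent – ATP stimulus · Detection – intracellular calcium via Fluo-8 no-wash fluorescent dye · Evaluation – percent inhibition of ATP-evoked calcium rise, normalized to controls · Controls – ATP wells versus no-ATP DMSO wells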
GPR7 antag: antagonists of human GPR7 (neuropeptides B/W receptor 1) | P48145 | GPR7-expressing cells, fluorescence antagonist assay | inhibition, % at 4.4 µM | actives 1.1% (n = 290,000) | AID 1861; in the data active means inhibition above about 16%, passing the limit was not always enough;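 further: cells stimulated with the agonist NPW; 0% = agonist with vehicle and 100% = vehicle without agonist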
Target sequence (P48145 whole entry, looked up): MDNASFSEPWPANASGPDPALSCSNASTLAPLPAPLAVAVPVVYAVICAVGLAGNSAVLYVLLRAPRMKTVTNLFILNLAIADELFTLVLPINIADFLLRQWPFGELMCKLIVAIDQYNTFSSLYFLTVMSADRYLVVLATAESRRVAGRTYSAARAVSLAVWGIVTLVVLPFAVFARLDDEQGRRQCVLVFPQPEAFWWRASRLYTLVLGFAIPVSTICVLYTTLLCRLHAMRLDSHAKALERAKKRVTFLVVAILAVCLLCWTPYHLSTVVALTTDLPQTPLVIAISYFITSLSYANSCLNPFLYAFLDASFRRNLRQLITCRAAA
OX1R antag-2: antagonists of human orexin 1 receptor (OX1R); OX1R-expressing cells, FRET antagonist read-out; actives 1.8% (n = 330,000); O43613; AID 485270; inhibition, % at 6.6 µM; in the data active means inhibition mostly above about 38%, no sharp cut-off; inactive means mostly below about 40%;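 further: 0% = agonist challenge alone and 100% = reference antagonist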
TAAR1 antag: human TAAR1 antagonism; Q96RJ0; CHO RD-HGA16 TAAR1, Fluo-8 calcium fluorescence, antagonist; inhibition, % at 3 µM; actives 1.5% (n = 360,000); AID 624466;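 active means inhibition above a per-plate cutoff, the mean inhibition of test compounds on that plate plus 3 SD, cut at about 49% in these data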;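 further: 0% = DMSO plus EC80 beta-PEA response and 100% = DMSO alone without agonist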
Target sequence (Q96RJ0 whole entry, looked up): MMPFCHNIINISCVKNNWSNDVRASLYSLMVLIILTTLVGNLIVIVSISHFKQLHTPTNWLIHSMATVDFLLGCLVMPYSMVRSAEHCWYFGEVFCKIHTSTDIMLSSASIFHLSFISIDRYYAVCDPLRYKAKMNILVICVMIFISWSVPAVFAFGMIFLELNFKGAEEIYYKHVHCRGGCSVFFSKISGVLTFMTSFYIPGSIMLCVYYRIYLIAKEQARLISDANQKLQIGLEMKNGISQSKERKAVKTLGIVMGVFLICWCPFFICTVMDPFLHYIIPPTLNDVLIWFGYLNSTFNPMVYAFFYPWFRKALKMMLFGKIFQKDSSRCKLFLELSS
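Material: CHO RD-HGA16 cells bearing hTAAR1; compound dosing: one-point dosing, 3 µM nominal final; schedule: dye loading 75 min at 37 °C, then 30 min room temperature; measured by: calcium fluorescence with Fluo-8; control set: vehicle and agonist controls; replication: n of 1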
TAAR1 agonist: agonists of human TAAR1 | Q96RJ0 | CHO RD-HGA16 TAAR1, Fluo-8 calcium fluorescence; vehicle wells 0%, saturating PEA agonist 100% | activation, % at 3 µM | actives 0.99% (n = 360,000);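 active means activation above the mean activation of all test compounds in the run plus 3 SD, cut at about 38% in these data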
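Test system: RD-HGA16 (CHO) cells co-expressing Gα16 and hTAAR1 / Benchmarks: DMSO vehicle as 0%, PEA at EC100 as 100% / Repeats: no replicates (n 1) / Measure: % activation from peak over basal fluorescence ratio, DMSO-to-PEA scaled / Timing: 17-24 h plating, Fluo-8 75 min 37 °C, 30 min RT / Technique: kinetic Fluo-8 calcium fluorescence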
OX1R HTRF confirm: confirmation of human orexin 1 receptor antagonists, HTRF format; shares compounds with OX1R antag-2; AID 492964; inhibition, % at 6.6 µM; actives 49% (n = 1,800); OX1R-expressing cells, HTRF antagonist assay; in the data active means inhibition above about 55%;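 further: CHO cells expressing OX1R stimulated with orexin A at about EC80; 0% = agonist challenge alone and 100% = reference antagonist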
CHO-K1 HTRF: signal in parental CHO-K1 cells, OX1R antagonist counter-screen; shares compounds with OX1R antag-2; actives 48% (n = 1,800); HTRF counterscreen; inhibition, % at 6.6 µM; in the data active means inhibition above about 17%;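 further: 0% = agonist challenge with vehicle and 100% = vehicle alone without agonist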
Numbers without * were called inactive; . = no result given; + = active, no number. In the library only some 4.5% were active in any assay of this set; here they are far more common.

SMILES | OX1R antag-1 | CHO parental Ca | GPR7 antag | OX1R antag-2 | TAAR1 antag | TAAR1 agonist | OX1R HTRF confirm | CHO-K1 HTRF
CC1(C)CC(NC(=O)c2cc([N+](=O)[O-])cc([N+](=O)[O-])c2)CC(C)(C)N1 | -2 | -6 | -5 | 98* | -7 | 1 | 78* | 78*
COCc1cc(N2CCN(C(=O)OC(C)(C)C)C[C@H]2C)ccc1N1CCN(Cc2ccccc2)[C@H](C)C1 | . | . | . | . | 1 | 4 | . | .
O=[N+]([O-])c1ccc(/C=N/n2cn[nH]c2=S)cc1 | -11 | -2 | -13 | 109* | -10 | 0 | 60* | 74*
COC(=O)C1=C(C)N(Cc2ccccc2C(F)(F)F)C(=NCc2ccccc2C(F)(F)F)NC1c1ccc(C(F)(F)F)cc1 (stereo not drawn) | . | . | . | . | -25 | 2 | . | .
Clc1ccc(-c2csc(NCC3CCCO3)n2)cc1 (stereo not drawn) | . | . | . | . | -17 | 0 | . | .
COc1cccc2cc(C(=O)NCc3ccccn3)c(=O)oc12 | -7 | -4 | -5 | 116* | 8 | 6 | 33 | 34*
Cn1c(O)c(N=NC(=O)c2ccco2)c2ccccc21 | -9 | -28 | -10 | 166* | -5 | 1 | 83* | 53*
CCN(Cc1ccccc1)C(=O)COC(=O)c1cc(S(=O)(=O)Nc2c(C)n(C)n(-c3ccccc3)c2=O)ccc1C | 20 | -27 | 2 | 81* | -5 | -1 | 74* | -5
O=C(COC(=O)c1ccc([N+](=O)[O-])s1)NCc1ccccc1 | -22 | -5 | -8 | 124* | 7 | -2 | 28 | 18*
Cc1ccc(N=Nc2c(=O)[nH]n3c(C)cc(C)nc23)cc1 | -25 | -14 | -6 | 174* | 11 | 1 | 48 | 80*
Cc1cccc2c3nc4ccccc4nc3n(C)c12 | 24 | -12 | -5 | 81* | -1 | 0 | 92* | 15
Cc1ccsc1C(=O)Nc1ccc(O)c(-c2nc3ccccc3s2)c1 | -6 | 0 | -12 | 81* | -27 | -1 | 73* | 2
O=C(NCc1ccccc1)c1ccc(NC(=O)C2CCC2)cc1 | . | . | . | . | 6 | 6 | . | .
COc1ccc(NC(=O)CNC(=O)c2nn(-c3ccc(OC)c(OC)c3)c(=O)c3ccccc23)c(OC)c1 | -27 | -19 | -15 | 4 | 41 | 17 | . | .
O=C(O)c1ccc2c3c(ncnc13)-c1ccccc1C2=O | -3 | -6 | -9 | 186* | . | . | 58* | 98*
COC(=O)CN(C)C(=O)c1ccc2nc(Cc3cccc(Cl)c3)oc2c1 | -31 | 2 | -3 | 6 | -13 | 0 | . | .
CCN(CC)S(=O)(=O)c1cccc(NC(=O)CN2C(=O)c3ccc([N+](=O)[O-])cc3C2=O)c1 | -28 | -10 | -3 | 43 | -10 | 7 | . | .
Cc1ccc(C(=O)OCC(=O)Nc2ccccc2)cc1NC(=O)c1ccco1 | -21 | -14 | -4 | 9 | 5 | 6 | . | .
COc1cc([N+](=O)[O-])c(C(=O)N2CCOCC2)c([N+](=O)[O-])c1 | 10 | -5 | -5 | 94* | -10 | 2 | 45 | 42*
CCOc1ccc(NC(=O)CNS(=O)(=O)c2c(C)cc(C)cc2C)cc1 | -3 | -29 | 7 | 82* | -18 | -1 | 62* | 0
CC(C)(C)CC(=O)Nc1nnc(C(F)(F)F)s1 | -11 | -8 | -15 | 3 | -6 | 3 | . | .
CN1OC[C@@H]2CN(C(=O)CCc3ccccc3)[C@H](c3ccc(-n4ccnc4)cc3)C[C@@H]21 | . | . | . | . | -9 | 2 | . | .
CCOC(=O)c1cccc2c1-c1ccccc1/C2=N/O | -29 | 6 | -9 | 15 | -16 | 0 | . | .
S=c1[nH]nc(C2CCCCC2)n1/N=C/c1ccc(Cl)cc1 | -17 | -15 | -12 | -4 | -36 | -3 | . | .
CC(=O)N(/N=C1\Sc2ccccc2C1=O)c1cccc(C)c1 | 9 | 2 | 2 | 105* | 7 | 10 | 19 | 12
SMILES | OX1R antag-1 | CHO parental Ca | GPR7 antag | OX1R antag-2 | TAAR1 antag | TAAR1 agonist | OX1R HTRF confirm | CHO-K1 HTRF
Cc1ccc2sc(N(CCCN(C)C)C(=O)c3nc4ccccc4s3)nc2c1C | -18 | -7 | 2 | 14 | -14 | 15 | . | .
Cc1cc(N2CCNC[C@@H]2C)ccc1N1CCS(=O)(=O)CC1 | . | . | . | . | -7 | 0 | . | .
CC(C)c1ccc(NC(=O)CCCN2C(=S)NC(C)(C)CC2C)cc1 (stereo not drawn) | -29 | -20 | -10 | 100* | -22 | -1 | 16 | 10
CCN(CC)c1ccc(NC(=O)c2ccc3c(c2)c(C)c(C)n3C)cc1 | -4 | -9 | 4 | 78* | 6 | 7 | 51 | 14
CCOc1cc(/C=C2/NC(=O)NC2=O)cc([N+](=O)[O-])c1O | 4 | 6 | -17 | 80* | 3 | 6 | 49 | 74*
COc1cccc(-c2cnc3cccnn23)c1 | . | . | . | . | 7 | -1 | . | .
Cc1ccc(O)c(NC(=O)c2cc(-c3ccccc3Cl)on2)c1 | 16 | -3 | 6 | 90* | -12 | -1 | 83* | 7
COC(=O)N/N=C/c1ccccc1OCc1ccccc1 | -16 | -5 | -7 | 17 | 14 | -1 | . | .
CCOC(=O)c1sc(NC(=O)c2cccc(S(=O)(=O)N3CCN(C)CC3)c2)cc1C | -25 | -2 | -11 | 35 | 5 | 3 | . | .
O=C1c2cccc3cccc(c23)C(=O)N1c1ccncc1 | -12 | -15 | -4 | 111* | -4 | 0 | 54 | 67*
O=C(Cc1ccccc1F)Nc1cc(Cl)ccc1N1CCCC1 | -23 | -15 | 10 | 10 | -5 | 2 | . | .
O=C(CSc1nc2ccccc2[nH]1)Nc1cc(C(F)(F)F)ccc1N1CCOCC1 | 26 | -16 | -8 | 87* | 6 | 4 | 53 | 1
CCOC(=O)c1c(C)nc2c3ccccc3ccn12 | 1 | -20 | -2 | 90* | -11 | 15 | 58* | -6
COc1ccccc1OCCCOc1cccc(/C=C2\SC(=O)NC2=O)c1 | -13 | -10 | 7 | 78* | 28 | 5 | 54 | 22*
CC(=O)Nc1ccc(S(=O)(=O)NC2=C(N3CCN(Cc4ccccc4)CC3)C(=O)c3ccccc3C2=O)cc1 | -18 | -17 | 1 | 34 | 37 | 10 | . | .
O=C(/C=C/c1ccc([N+](=O)[O-])cc1)NNC(=O)C1CC1 | 1 | -1 | -17 | 137* | -7 | 3 | 49 | 66*
Cc1cc(C)cc(C(=O)N(CCc2ccccc2)C2CC3CCC(C2)N3C)c1 (stereo not drawn) | -27 | -18 | -4 | 13 | -6 | 13 | . | .

Screens as filed in PubChem.
